The subject of assay [1] is YU2, HXBc2 and HX(YU2 V3) gp120 glycoproteins. The assay can be described thus: Direct binding of 3H-labeled BMS-806 to gp120 variants. On the set-up: species or system HIV-1. The following applies: all three gp120 glycoproteins.
The test system of assay [2] is viruses with the S375W mutant envelope glycoproteins. In words: Enhancement of infection of Cf2Th-CCR5 cells, S375W virus. It is filed as cell-based, HIV-1.
Assay [3] has as its system Viruses with the S375A envelope glycoproteins. In words: Inhibition of infection of Cf2Th-CD4/CCR5 cells, S375A virus. It is filed as cell-based, HIV-1. The procedure, abridged: (§1)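 Cf2Th-CD4/CCR5 cells were seeded at 6×10^3/well 24 h ahead. Luciferase viruses bearing YU2 Env (w.t. or S375A) or control A-MLV Env were premixed with test compound (1 to 100 μM) for 30 min at 37°C, then added to the cells for 48 h at 37°C. Luciferase was read after freeze-thaw lysis. Infection was expressed relative to no compound. IC50 is the mean ± SD of five independent experiments, each run in triplicate.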

In assay [4] the test system is recombinant HIV-1 with the wild-type HIV-1YU2 envelope glycoproteins. The assay can be described thus: Enhancement of infection of CD4-negative Cf2Th-CCR5 cells, w.t. YU2 virus. It is filed as cell-based.
Assay [5] relates to viruses with the w.t. YU2 envelope glycoproteins. The assay can be described thus: Inhibition of infection of Cf2Th-CD4/CCR5 cells, w.t. YU2 virus. It is filed as cell-based, HIV-1. The following applies: for IC50: read-out: 50% inhibitory concentration (IC50), Cf2Th-CD4/CCR5 cells, w.t. YU2 envelope glycoproteins. A digest of the protocol:
as §1

Assay [6] has as its system viruses with Glu 429 replaced with a lysine residue. The assay can be described thus: Enhancement of infection of Cf2Th-CCR5 cells, Glu 429 to lysine virus. The following applies: Glu 429 replaced with lysine. It counts as cell-based, HIV-1.
Assay [7] concerns viruses with an alanine residue substituted for Glu 429. In words: Enhancement of infection of Cf2Th-CCR5 cells, Glu 429 to alanine virus. It is filed as cell-based, HIV-1. Particulars: Glu 429 replaced with alanine.
For assay [8], the system named is D368A mutant viruses. The assay can be described thus: Enhancement of infection of Cf2Th-CCR5 cells, D368A virus. It counts as cell-based, HIV-1. The following applies: CD4−CCR5+ target cells; D368A envelope glycoproteins.
Assay [9] relates to envelope glycoproteins of the laboratory-adapted CXCR4-using (X4) HIV-1 isolate, HXBc2. In words: Entry into CD4-negative Cf2Th-CXCR4 cells, HXBc2 virus. It is filed as cell-based. Particulars: data not shown.
Assay [10] concerns the target gp120 core bound to the 17b antibody. In words: Thermodynamic cycle by isothermal titration calorimetry, gp120 core bound to 17b. It counts as binding, HIV-1. (In ITC the heat of successive injections is recorded.)
Assay [11] concerns viruses containing a chimeric HIV-1 envelope glycoprotein (HX(YU2 V3)). In words: Enhancement of infection of Cf2Th-CCR5 cells, HX. It is filed as cell-based.
Assay [12] deals with gp120 core-17b complex. In words: BIAcore analysis. It is filed as binding, HIV-1. The following applies: data not shown. (In general: SPR reads the build-up and loss of mass on a sensor chip optically.)
For assay [13], the target named is HXBc2 gp120 (Human immunodeficiency virus type 1 group M subtype B, UniProt P04578). The assay can be described thus: Direct binding of 3H-labeled NBD-556, HXBc2 gp120. On the set-up: species or system HIV-1.
For assay [14], the system named is viruses with the KB9 envelope glycoproteins. The assay can be described thus: Entry into CD4-negative Cf2Th-CXCR4 cells, KB9 virus. Particulars: data not shown. It is filed as cell-based, HIV-1.
Assay [15] deals with viruses with the S375A change. In words: Enhancement of infection of Cf2Th-CCR5 cells, S375A virus. Particulars: S375A envelope glycoproteins, compared with w.t. It counts as cell-based, HIV-1.

Molecules are shown by their SMILES. “Also recorded” adds a separate entry of the source.

Data on four compounds can be found in PMC2597202 (Structure (London, England : 1993), 2008).

On to `COc1ccnc2[nH]cc(C(=O)C(=O)N3CCN(C(=O)c4ccccc4)C[C@H]3C)c12` [BMS-806], for which the “direct binding of 3H-labeled BMS-806 (in words)” value in assay [1] is “similarly”.
For `CC1(C)CC(NC(=O)C(=O)Nc2ccc(Cl)c(F)c2)CC(C)(C)N1` [JRC-II-191], the “enhancement of infection (in words)” value in assay [2] is “did not activate the entry”. For the same compound, the IC50 in assay [3] is 10 to 20 µM; in assay [5], 54 µM. In addition, in assay [4], the “enhancement of HIV-1 entry/infection of CCR5+ cells (in words)” value is listed as “most potent stimulation of HIV-1 infection; also recorded: activated HIV-1 infection”. For the same compound, the “inhibition of HIV-1YU2 infection of cells expressing CD4 and CCR5 (in words)” value in assay [5] (specificity versus A-MLV envelope glycoproteins) is “specifically inhibited”. Further, in assay [6], the “activation of infection (in words)” value is “eliminated the activation of infection”. Besides, in assay [7], the “virus-enhancing activity (in words)” value was “significantly diminished”. Also, in assay [8], the “enhancement of infectivity (in words)” value is recorded as “enhanced”.
Usually Kd stands for the constant that tells how readily two partners part at equilibrium. High values mean a looser complex, low ones a tighter complex. On to `CC1(C)CC(NC(=O)C(=O)Nc2ccc(Cl)cc2)CC(C)(C)N1` [NBD-556], for which the “enhancement of entry (in words)” value in assay [9] is “not functionally enhanced”; in [14], “did not enhance”. Besides, the Kd came to 1500 nM in [10] (gp120 core bound to the 17b antibody, isothermal titration calorimetry) and 6.6 µM in [12]. The “increase in affinity for the gp120 core bound to the 17b antibody” value in assay [10] (versus gp120 core alone) is listed as “approximately 25 fold”. Moreover, the “enhancement of infection (in words)” value in assay [11] is on record as “dramatically enhanced infection”; in [2] it was “not enhanced”; in assay [15], “greater enhancement”. The IC50 was 10 to 20 µM in assay [3] and 100 µM in assay [5]. For the same compound, the “enhancement of HIV-1 entry/infection of CCR5+ cells (in words)” value in [4] is “significant enhancement”. For the same compound, the “activation of infection (in words)” value in assay [6] is “eliminated the activation of infection”. For the same compound, the “direct binding of 3H-labeled NBD-556 (in words)” value in [13] is given as “only moderately”. Also, the “virus-enhancing activity (in words)” value in assay [7] is on record as “less disruptive”. Besides, the “enhancement of infectivity (in words)” value in assay [8] is reported as “enhanced”.
On to `CC1(C)CC(NC(=O)C(=O)Nc2ccc(Br)cc2)CC(C)(C)N1` [NBD-557], for which, in assay [2], the “enhancement of infection (in words)” value is given as “did not activate the entry”. Moreover, the “enhancement of HIV-1 entry/infection of CCR5+ cells (in words)” value in assay [4] is reported as “comparably to NBD-556”. Moreover, the “activation of infection (in words)” value in assay [6] is “eliminated the activation of infection”. The “virus-enhancing activity (in words)” value in assay [7] is given as “significantly diminished”. Besides, the “enhancement of infectivity (in words)” value in [8] is reported as “not enhanced”.
